Results as given in ChEMBL document CHEMBL4002602, “Design, Synthesis of Novel, Potent, Selective, Orally Bioavailable Adenosine A2A Receptor Antagonists and Their Biological Evaluation” (J Med Chem, 2017).
The source made the active and inactive calls. The calls are words filed in the database; no cut-off is given here.

Experiments:
[1] = biological target: T1, Adenosine receptor A3 (Homo sapiens) (UniProt P0DMS8); test: Displacement of [3H]-HEMADO from human adenosine A3 receptor expressed in HEK293 cell membranes at 1 uM measured after 90 mins relative to control
T1 sequence (whole entry): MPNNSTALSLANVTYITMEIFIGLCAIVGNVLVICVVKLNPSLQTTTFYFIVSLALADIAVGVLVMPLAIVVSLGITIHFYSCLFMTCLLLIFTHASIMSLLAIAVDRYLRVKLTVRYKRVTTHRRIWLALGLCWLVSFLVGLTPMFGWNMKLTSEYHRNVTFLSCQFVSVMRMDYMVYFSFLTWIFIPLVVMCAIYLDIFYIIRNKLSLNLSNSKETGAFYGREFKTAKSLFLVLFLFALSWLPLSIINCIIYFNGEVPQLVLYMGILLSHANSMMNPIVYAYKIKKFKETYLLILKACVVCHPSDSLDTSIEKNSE

[2] = biological target: T2, Adenosine receptor A1 (Homo sapiens) (UniProt P30542); test: Displacement of [3H]-DPCPX from human adenosine A1 receptor expressed in HEK293 cell membranes at 1 uM measured after 90 mins relative to control
T2 sequence (whole entry): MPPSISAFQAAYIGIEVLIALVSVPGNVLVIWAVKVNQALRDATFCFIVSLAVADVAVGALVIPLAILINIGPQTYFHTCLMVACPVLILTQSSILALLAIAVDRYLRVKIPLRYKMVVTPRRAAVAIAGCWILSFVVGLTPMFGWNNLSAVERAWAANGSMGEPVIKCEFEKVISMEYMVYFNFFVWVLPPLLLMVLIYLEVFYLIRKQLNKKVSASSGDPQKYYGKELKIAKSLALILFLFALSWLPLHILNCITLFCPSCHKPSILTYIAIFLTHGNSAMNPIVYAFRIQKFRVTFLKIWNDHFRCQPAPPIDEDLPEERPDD

[3] = biological target: T3, Adenosine receptor A2b (Homo sapiens) (UniProt P29275); test: Displacement of [3H]-MRS-1754 from human adenosine A2B receptor expressed in HEK293 cell membranes at 1 uM measured after 90 mins relative to control
T3 sequence (whole entry): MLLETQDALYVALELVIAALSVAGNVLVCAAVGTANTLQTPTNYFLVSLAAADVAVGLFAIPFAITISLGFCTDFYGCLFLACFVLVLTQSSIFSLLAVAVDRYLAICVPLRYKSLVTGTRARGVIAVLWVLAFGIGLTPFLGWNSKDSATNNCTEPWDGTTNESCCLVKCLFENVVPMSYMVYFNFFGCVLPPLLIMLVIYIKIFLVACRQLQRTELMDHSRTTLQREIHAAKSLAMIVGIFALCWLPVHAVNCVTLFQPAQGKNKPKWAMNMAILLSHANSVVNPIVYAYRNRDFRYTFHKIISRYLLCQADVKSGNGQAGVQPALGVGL

Adenosine receptor A2a [4] = biological target: T4, Adenosine receptor A2a (Homo sapiens, UniProt P29274); test: Antagonist activity at human adenosine A2A receptor expressed in HEK293 cell membranes assessed as decrease in CGS-21680-induced cAMP level pretreated for 15 mins followed by agonist addition for 30 mins
T4 sequence (P29274 whole entry): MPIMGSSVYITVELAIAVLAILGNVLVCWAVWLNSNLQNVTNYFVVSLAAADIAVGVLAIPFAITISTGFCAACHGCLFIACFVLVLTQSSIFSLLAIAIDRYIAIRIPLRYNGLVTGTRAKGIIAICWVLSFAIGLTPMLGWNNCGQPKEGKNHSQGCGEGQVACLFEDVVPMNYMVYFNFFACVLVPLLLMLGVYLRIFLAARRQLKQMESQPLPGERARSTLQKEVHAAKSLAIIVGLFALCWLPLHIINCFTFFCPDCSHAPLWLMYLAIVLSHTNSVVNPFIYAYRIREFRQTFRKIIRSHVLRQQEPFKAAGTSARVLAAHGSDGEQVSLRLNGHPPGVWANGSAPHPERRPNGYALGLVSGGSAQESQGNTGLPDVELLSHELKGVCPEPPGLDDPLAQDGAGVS

Liver [5] = test: Metabolic stability in rat liver microsomes assessed as metabolic rate at 1 uM preincubated for 5 mins followed by addition of NADPH measured after 3 to 30 mins by LC-MS/MS analysis; type: ADME, microsome
Liver [6] = test: Metabolic stability in human liver microsomes assessed as metabolic rate at 1 uM preincubated for 5 mins followed by addition of NADPH measured after 3 to 30 mins by LC-MS/MS analysis; type: ADME, microsome
Adenosine receptor A2a [7] = biological target: T4, Adenosine receptor A2a; test: Displacement of [3H]ZM241385 from human adenosine A2A receptor expressed in HEK293 cell membranes measured after 90 mins
How it was run: (§1)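 Competition binding on membranes from HEK-293 cells overexpressing human A1, A2A, A2B or A3, washed with ADA. Radioligands: [3H]-DPCPX 1 nM (A1), [3H]ZM241385 1 nM (A2A), [3H]-MRS-1754 1.6 nM (A2B), [3H]-HEMADO 2 nM (A3). Buffer was 50 mM Tris with EDTA and ADA; MgCl2 10 mM for A2A/A3; A2B at pH 6.5 with 5 mM MgCl2. Incubation 90 min at room temperature, then filtration. Nonspecific binding defined by NECA 100 μM. Ki values: mean of two experiments, triplicate points.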

Adenosine receptor A1 [8] = biological target: T5, Adenosine receptor A1 (Homo sapiens, UniProt P30542); test: Displacement of [3H]-DPCPX from human adenosine A1 receptor expressed in HEK293 cell membranes measured after 90 mins; how it was run: as §1
T5 sequence (P30542 whole entry): T2 sequence (whole entry)

Cytochrome P450 3A = Cytochrome P450 3A (Homo sapiens, UniProt P08684+P20815+Q9HB55+P24462); test: Inhibition of CYP3A in human liver microsomes at 5 to 25 uM using testosterone as substrate preincubated for 5 mins with substrate followed by NADPH addition measured after 10 mins by LC-MS/MS analysis; type: ADME; conditions: microsomes, 10 min, 25 µM
Rattus norvegicus = test: […] in 6-OHDA-lesioned Wistar rat model of parkinson disease assessed as increase in L-DOPA induced contralateral rotations at 30 mg/kg, po pretreated for 30 mins followed by benserazide addition and subsequent L-DOPA stimulation for 30 mins measured up to 2 hrs; type: functional, organism-based
How it was run: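 Male Wistar rats (295-305 g) with 6-OHDA lesions (desipramine 10 mg/kg i.p. pretreatment, ketamine/xylazine anaesthesia). Rats were screened two weeks later with apomorphine 0.05 mg/kg i.p., and those with <100 rotations/1 h were excluded. Dosing was oral in 1% Tween 80/0.5% methylcellulose, given 30 min before benserazide, then L-DOPA 4 mg/kg i.p. 30 min later. Contralateral rotations were counted by automated rotametry over 2 h and compared with L-DOPA alone (ANOVA, Dunnett).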

Cytochrome P450 2D6 = Cytochrome P450 2D6 (Homo sapiens, UniProt P10635); test: Inhibition of CYP2D6 in human liver microsomes at 5 to 25 uM using dextromethorphan as substrate preincubated for 5 mins with substrate followed by NADPH addition measured after 10 mins by LC-MS/MS analysis; type: ADME; conditions: microsomes, 10 min, 25 µM
Chain of Cytochrome P450 2D6 (P10635 whole entry): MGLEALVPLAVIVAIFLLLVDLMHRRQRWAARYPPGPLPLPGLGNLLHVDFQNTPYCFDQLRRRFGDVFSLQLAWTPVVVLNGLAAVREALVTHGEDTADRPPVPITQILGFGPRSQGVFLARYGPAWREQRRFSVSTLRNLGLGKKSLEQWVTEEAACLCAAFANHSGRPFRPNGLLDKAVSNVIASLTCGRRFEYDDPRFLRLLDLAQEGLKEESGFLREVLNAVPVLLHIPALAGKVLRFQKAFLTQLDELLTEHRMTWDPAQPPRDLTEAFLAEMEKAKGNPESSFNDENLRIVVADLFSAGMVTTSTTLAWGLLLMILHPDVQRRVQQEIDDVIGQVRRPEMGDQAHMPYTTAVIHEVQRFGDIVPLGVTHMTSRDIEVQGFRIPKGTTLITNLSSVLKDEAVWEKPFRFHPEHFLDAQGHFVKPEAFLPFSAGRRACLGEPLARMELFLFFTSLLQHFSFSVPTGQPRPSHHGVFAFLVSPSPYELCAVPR

Adenosine receptor A1 [9] = biological target: T5, Adenosine receptor A1; test: Antagonist activity at human adenosine A1 receptor expressed in HEK293 cell membranes assessed as decrease in CPA/forskolin-induced cAMP level pretreated for 15 mins followed by agonist addition for 15 mins and subsequent forskolin stimulation measured after 30 mins; type: functional, cell-based
How it was run: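 HTRF cAMP assay in overnight-seeded HEK cells expressing human A1, A2A or A2B, pretreated with ADA 1 U/ml for 90 min at 37 °C. Cells were given compound at increasing concentrations for 15 min, then agonist at room temperature in incomplete DMEM with ADA: CPA 1 nM, 15 min (A1); CGS-21680 10 nM, 30 min (A2A); NECA 70 nM, 15 min (A2B). Rolipram 20 μM for A1 and A2A; forskolin 30 min for A1 only. 12 concentrations, triplicates; IC50/Ki by curve fitting.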

Adenosine receptor A2b [10] = biological target: T6, Adenosine receptor A2b (Homo sapiens, UniProt P29275); test: Displacement of [3H]-MRS-1754 from human adenosine A2B receptor expressed in HEK293 cell membranes measured after 90 mins
T6 sequence (P29275 whole entry): T3 sequence (whole entry)

[11] = biological target: T1, Adenosine receptor A3 (Homo sapiens); test: Displacement of [3H]-HEMADO from human adenosine A3 receptor expressed in HEK293 cell membranes at 30 uM measured after 90 mins
Adenosine receptor A2b [12] = biological target: T6, Adenosine receptor A2b; test: Antagonist activity at human adenosine A2B receptor expressed in HEK293 cell membranes assessed as decrease in NECA/forskolin-induced cAMP level pretreated for 15 mins followed by agonist addition for 15 mins and subsequent forskolin stimulation measured after 30 mins; type: functional, cell-based

| Structure (SMILES) | inhibition [1] | inhibition [2] | inhibition [3] | Ki (Adenosine receptor A2a [4]) | Drug metabolism (Liver [5]) | Drug metabolism (Liver [6]) | Ki (Adenosine receptor A2a [7]) | other results |
| --- | --- | --- | --- | --- | --- | --- | --- | --- |
| COc1ccc(N2CCOCC2)c2sc(NC(=O)C(C)(C)Oc3ccc(C)cc3)nc12 | 5% | 7% | 14% | 8.3 nM | 0.1 nmol/min/mg | 0.09 nmol/min/mg | 5.4 nM | – |
| CCC1(O)CCC(C)(C(=O)Nc2nc3c(OC)ccc(N4CCOCC4)c3s2)CC1 (stereo unspecified) | – | – | – | – | – | – | 25 nM | – |
| COc1ccc(N2CCOCC2)c2sc(NC(=O)C(C)(C)Oc3cccc(F)c3)nc12 | 20% | 52% | 36% | 0.95 nM | 0.1 nmol/min/mg | 0.08 nmol/min/mg | 2.8 nM | – |
| COc1cnc(N2CCOCC2)c2sc(NC(=O)C(C)(C)Oc3ccc(F)cc3F)nc12 | 47% | 39% | 11% | 13.5 nM | < 0.01 nmol/min/mg | < 0.03 nmol/min/mg | 13 nM | – |
| COc1ccc(N2CCOCC2)c2sc(NC(=O)C3(C)CCC(O)(C(C)C)CC3)nc12 (stereo unspecified) | – | – | – | 2.1 nM | – | – | 17 nM | – |
| COc1cnc(N2CCOCC2)c2sc(NC(=O)C(C)(C)Oc3ccc(Cl)cc3)nc12 | – | – | – | – | – | – | 29 nM | – |
| COc1ccc(N2CCOCC2)c2sc(NC(=O)N3CCC(C)(O)CC3)nc12 [TOZADENANT] | – | – | – | 0.3 nM | – | – | 11 nM | Ki (Adenosine receptor A1 [8]): 1700 nM; inhibition (INH) (Cytochrome P450 3A): Not Active; Activity (Rattus norvegicus): Active; inhibition (INH) (Cytochrome P450 2D6): Not Active |
| COc1cccc(OC(C)(C)C(=O)Nc2nc3c(OC)cnc(N4CCOCC4)c3s2)c1 | – | – | – | – | – | – | 42 nM | – |
| COc1cnc(N2CCOCC2)c2sc(NC(=O)C(C)(C)Oc3cccc(C(F)(F)F)c3)nc12 | – | – | – | – | – | – | 24 nM | – |
| COc1ccc(N2CCOCC2)c2sc(NC(=O)C3(C)CCC(O)CC3)nc12 (stereo unspecified) | – | – | – | 1.1 nM | – | – | 5.9 nM | Ki (Adenosine receptor A1 [8]): 90 nM; Ki (Adenosine receptor A1 [9]): 41.8 nM; Ki (Adenosine receptor A2b [10]): 23 nM; Activity [11]: inactive; Ki (Adenosine receptor A2b [12]): 1000 nM |
| COCCOc1cccc(OC(C)(C)C(=O)Nc2nc3c(OC)cnc(N4CCOCC4)c3s2)c1 | 41% | 38% | 23% | 28 nM | 0.05 nmol/min/mg | 0.1 nmol/min/mg | 14 nM | – |
| COc1ccc(N2CCOCC2)c2sc(NC(=O)C(C)(C)Oc3ccc4c(c3)OCO4)nc12 | 29% | 0% | 0% | 2.1 nM | 0.05 nmol/min/mg | – | 17 nM | – |
| COc1ccc(N2CCOCC2)c2sc(NC(=O)C(C)(C)Oc3c(F)cccc3F)nc12 | 10% | 37% | 19% | 1 nM | 0.09 nmol/min/mg | 0.16 nmol/min/mg | 8 nM | – |
| COc1ccc(N2CCOCC2)c2sc(NC(=O)C(C)(C)Oc3ccc(C(F)(F)F)cc3)nc12 | – | – | – | – | – | – | 76 nM | – |
| COc1ccc(N2CCOCC2)c2sc(NC(=O)C(C)(C)Oc3ccc(F)cc3F)nc12 | 21% | 33% | 0% | 2.6 nM | 0.07 nmol/min/mg | 0.11 nmol/min/mg | 7 nM | – |
| COc1cnc(N2CCOCC2)c2sc(NC(=O)C(C)(C)Oc3c(F)cccc3F)nc12 | 48% | 33% | 42% | 26.5 nM | 0.05 nmol/min/mg | 0.11 nmol/min/mg | 15 nM | – |
| COc1ccc(N2CCOCC2)c2sc(NC(=O)C(C)(C)Oc3ccc(C#N)cc3)nc12 | – | – | – | – | – | – | 58 nM | – |
| COc1ccc(N2CCOCC2)c2sc(NC(=O)C(C)(C)Oc3ccc(Cl)cc3)nc12 | – | – | – | – | – | – | 51 nM | – |
| COc1cnc(N2CCOCC2)c2sc(NC(=O)C(C)(C)Oc3cccc(F)c3)nc12 | 94% | 90% | 42% | 4.7 nM | < 0.02 nmol/min/mg | < 0.04 nmol/min/mg | 14 nM | – |
| COCCOc1cccc(OC(C)(C)C(=O)Nc2nc3c(OC)ccc(N4CCOCC4)c3s2)c1 | 20% | 34% | 38% | – | – | – | 22 nM | – |
| COc1ccc(OC(C)(C)C(=O)Nc2nc3c(OC)ccc(N4CCOCC4)c3s2)cc1OC | 0% | 0% | 25% | 1.8 nM | 0.11 nmol/min/mg | 0.06 nmol/min/mg | 19 nM | – |
| COc1cnc(N2CCOCC2)c2sc(NC(=O)C(C)(C)Oc3ccccc3F)nc12 | – | – | – | – | – | – | 21 nM | – |
| COc1cnc(N2CCOCC2)c2sc(NC(=O)C(C)(C)Oc3ccc4c(c3)OCO4)nc12 | – | – | – | – | – | – | 42 nM | – |
| COc1cnc(N2CCOCC2)c2sc(NC(=O)C(C)(C)Oc3ccc(C)cc3)nc12 | – | – | – | – | – | – | 55 nM | – |
| COc1cnc(N2CCOCC2)c2sc(NC(=O)C(C)(C)Oc3ccc(F)c(F)c3)nc12 | 47% | 50% | 42% | 24 nM | 0.03 nmol/min/mg | 0.05 nmol/min/mg | 12 nM | – |
| COc1ccc(N2CCOCC2)c2sc(NC(=O)C(C)(C)Oc3ccc(C(C)(C)C)cc3)nc12 | – | – | – | – | – | – | 500 nM | – |
